Assay outcomes deposited in PubChem BioAssay by several laboratories.
In the library only some 4.1% were active in any assay of this set; here they are far more common.
FLuc stim CS: FLuc activators, initial screening, artefact control for FLuc-dependent activation tests, biochemical, ATPlite luminescence; ATPlite luciferase biochemical, 10 min; 0 = ATP-free wells, 1 = DMSO control; 200,000 tested, under 10 active; activation factor at 10 µM;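 active means luciferase activation factor, scaled between plate controls, of at least 2 with compound at 10 µM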
Target sequence (P08659 whole entry, looked up): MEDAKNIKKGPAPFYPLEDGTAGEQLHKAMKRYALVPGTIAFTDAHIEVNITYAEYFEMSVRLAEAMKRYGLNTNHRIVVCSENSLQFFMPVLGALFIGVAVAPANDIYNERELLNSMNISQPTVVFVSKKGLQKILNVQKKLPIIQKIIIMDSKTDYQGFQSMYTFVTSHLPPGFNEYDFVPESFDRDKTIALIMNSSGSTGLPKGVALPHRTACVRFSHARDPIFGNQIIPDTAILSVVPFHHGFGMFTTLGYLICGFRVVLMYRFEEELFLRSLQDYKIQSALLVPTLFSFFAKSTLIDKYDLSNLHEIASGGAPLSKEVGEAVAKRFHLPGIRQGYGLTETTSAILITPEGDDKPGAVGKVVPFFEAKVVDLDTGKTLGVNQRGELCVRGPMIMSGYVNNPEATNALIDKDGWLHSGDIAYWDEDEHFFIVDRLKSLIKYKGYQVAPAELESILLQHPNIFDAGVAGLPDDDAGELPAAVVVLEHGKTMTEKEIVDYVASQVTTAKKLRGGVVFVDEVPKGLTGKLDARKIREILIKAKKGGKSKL
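Assay system: Luciferase/luciferin detection reagent, cell-free biochemical luciferase assay / Also added: ATP substrate / Schedule: 10 min at ambient temperature / Measured by: luminescence measurement of luciferase light output / Benchmarks: low control with PBS replacing ATP, high control enzyme plus ATP without compound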
FLuc inhib CS: firefly luciferase enzyme inhibitors, primary screen, artefact control for luciferase-based inhibitor screens, biochemical, luminescence, ATPLite | Luciferin 4-monooxygenase (Photinus pyralis), P08659 | inhibition, % at 10 µM | 200,000 tested, 1.5% active | 10 min;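 active means inhibition above about 50% when tested at 10 µM, limit read from the data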
STAT1 activator: STAT1 signaling activators, primary screen, cell-based, HTS, luciferase reporter; AID 932, 2007; activation (% of control), % at 5.5 µM; 200,000 tested, 2.6% active; NIH 3T3 STAT1-luciferase reporter, IFN-gamma, luminescence; 100% = IFN-gamma alone, no compound;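 active means activation above the screen-wide mean activation plus 3 SD, cut at about 130% in these data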
APP 5'UTR act: activators of APP 5'UTR luciferase reporter, primary screen, SH-SY5Y cells; SH-SY5Y APP 5'UTR luciferase reporter, luminescence; zero percent = DMSO vehicle wells; activation, % at 2 µM; 190,000 tested, 1% active; AID 1276, 2008;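 active means activation above a set limit, based on mean plus 3 SD of controls, cut at about 140% in these data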
NF-kB expr up: activators of NF-kB expression in neurons, primary screen, cell-based, HTS. 190,000 tested, 1.6% active. AID 1239, 2008. fold change at 12.5 µM. human neuronal cells, NF-kB reporter expression; active compounds read high; in the data active means fold change above about 3.3
STAT1 act conf: STAT1 signaling activators, confirmation, cell-based, HTS, luciferase reporter. 1,200 tested, 97% active. NIH 3T3 STAT1-luciferase reporter, IFN-gamma potentiation, luminescence; 100% = IFN-gamma EC80 alone, no compound. activation (% of control), % at 5.7 µM. AID 1262, 2008. shares compounds with STAT1 activator;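 active means activation above a set limit carried over from the earlier primary STAT1 screen, cut at about 140% in these data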
NFkB act STAT1ct: NF-kB reporter activators, TNF-alpha stimulated, counter-screen for STAT1 activator project, cell-based, HEK293T, luciferase luminescence | shares compounds with STAT1 activator | 100% = TNF-alpha with vehicle only | activation (% of control), % at 5.7 µM | 1,200 tested, 43% active | AID 1306, 2008;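 active means activation above the mean of solvent-only control wells plus 3 SD, set per campaign, cut at about 130% in these data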;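 further: TNF-alpha given at a submaximal dose yielding about 80% of full reporter signal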
STAT3 act STAT1c: STAT3 reporter activation by STAT1 hits, confirmation, counter-screen for STAT1 activator project, U3A cells, luciferase, luminescence; shares compounds with STAT1 activator; IL-6; cells lack STAT1; 100 = IL-6 alone, no compound effect; activation (% of control), % at 5.7 µM; 1,200 tested, 46% active; AID 1316, 2008;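 active means activation above the solvent-only control well mean plus 3 SD, set per plate batch, cut at about 110% in these data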;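 further: higher means more STAT3 reporter activation so hits are non-selective activators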
A number is an active result; – = inactive; · = not tested or not shown.

SMILES | FLuc stim CS | FLuc inhib CS | STAT1 activator | APP 5'UTR act | NF-kB expr up | STAT1 act conf | NFkB act STAT1ct | STAT3 act STAT1c
N#C/C(=C\c1ccc(N2CCOCC2)o1)c1ccccc1 | – | – | 161 | – | – | 235 | 150 | 126
CCOc1ccc(OCc2cccc(C(=O)N3CCCC3)c2)cc1 | – | – | – | – | – | · | · | ·
O=c1[nH]c(=O)c2nc3c4ccccc4c4ccccc4c3nc2[nH]1 | – | – | 152 | – | – | 140 | – | –
CCOc1ccc(NC(=O)Nc2cc(OCC(F)(F)F)cc(OCC(F)(F)F)c2)cc1 | – | – | – | – | – | · | · | ·
O=C(OCC(=O)N1CCOCC1)c1ccccc1SCC(=O)N1CCCC1 | – | – | – | – | – | · | · | ·
C=CCN1C=CC(=C/C=C(/C#N)C(=O)OCC)C=C1 | – | 81.7 | 175.3 | 142.8 | 4.57 | 210.1 | 133.2 | 117.3
COc1ccccc1NC(CC(=O)c1ccccc1)C(=O)OCC(=O)c1ccc(Br)cc1 (stereo unspecified) | – | – | 156 | – | – | 183 | – | –
N#Cc1c(NC(=O)CSc2n[nH]c(N)n2)oc(-c2ccccc2)c1-c1ccccc1 | – | – | – | – | – | · | · | ·
CCOc1ccc2nc(N3CCOCC3)nc(C)c2c1 | – | – | 155 | – | 3.8 | 181 | – | –
Cc1cccnc1NC(=O)C(C)Oc1ccccc1 (stereo unspecified) | – | – | – | – | – | · | · | ·
COc1cccc(-c2ccc(SCc3ccccn3)nn2)c1 | – | – | – | – | – | · | · | ·
COC(=O)c1ccccc1NC(=O)CSc1nc(NC(=O)c2ccccc2)c2c(C)c(C)oc2n1 | – | – | – | – | – | · | · | ·
CC(C)Nc1nnc(SCC(=O)Nc2ccc3c(c2)C(=O)c2ccccc2C3=O)s1 | – | – | – | – | – | · | · | ·
O=C1CSCC(=O)N1c1ccccc1 | – | – | – | · | – | · | · | ·
CCN(CC)c1ccc(/C=N/Nc2nc3ccccc3[nH]2)c(O)c1 | – | – | – | – | – | · | · | ·
O=C(/C=C/c1ccccc1)Nc1ccc(N2CCCCC2)cc1 | – | – | 150.9 | – | – | 168.0 | – | –
O=C(CCc1nnc(CCCc2ccccc2)o1)NC(C1CC1)C1CC1 | – | – | 153.6 | – | 5.82 | 205.9 | 145.0 | 128.9
CCOC(=O)c1ccc(COc2ccc(C(C)C)cc2)o1 | – | – | – | – | – | · | · | ·
Cc1ccc2c(C)c(C(=O)Nc3cccnc3)oc2c1 | – | – | – | – | – | · | · | ·
CC(=O)Nc1cccc(-c2csc(Nc3ncccn3)n2)c1 | – | – | 252 | 135 | – | 304 | – | 113
O=C(Nc1ccc2ccccc2c1)c1onc2c1CCCC2 | – | – | 154 | 206 | 8.1 | 270 | – | –
Cc1ccc(/C=N/NC(=O)c2ccccn2)s1 | – | 75.0 | 154.5 | – | – | 162.9 | – | –
Cc1oc2cc(O)ccc2c(=O)c1-c1nncn1-c1ccccc1 | – | – | – | – | – | · | · | ·
CCOc1ccc(NC(=O)c2cccs2)c([N+](=O)[O-])c1 | – | – | 152.1 | – | – | 189.4 | – | –
COc1ccc(N/C=C/C(=O)c2ccc3c(c2)OCO3)cc1OC | – | 59.6 | 161.1 | – | – | 178.2 | 135.8 | –
SMILES | FLuc stim CS | FLuc inhib CS | STAT1 activator | APP 5'UTR act | NF-kB expr up | STAT1 act conf | NFkB act STAT1ct | STAT3 act STAT1c
Oc1ccc(-c2csc(-c3ccccc3)n2)cc1O | – | – | 151.3 | – | 6.34 | 166.0 | – | –
CCOC(=O)c1sc2nc(C)cc(-c3ccccc3)c2c1N | – | – | – | – | – | · | · | ·
O=C(OCC(=O)N1CCOCC1)c1ccccc1Cc1ccccc1 | – | – | 158.3 | – | 5.54 | 197.9 | 139.5 | 136.8
COc1ccc(S(=O)(=O)n2nc(OC(=O)c3c(-c4ccccc4Cl)noc3C)cc2N)cc1 | – | – | – | – | – | · | · | ·
O=C(CCc1ccccc1)Nc1cc2c(cc1Cl)OCCO2 | – | – | 157.5 | – | – | 181.1 | 139.4 | 115.2
CCOc1ccc(NC(=O)c2ccco2)c([N+](=O)[O-])c1 | – | – | 164.2 | – | 6.02 | 190.9 | 136.0 | –
CCc1ccc(C(=O)CN2CCSC2=N)cc1 | – | 63.2 | 159.3 | – | 7.86 | 209.4 | 135.8 | –
COc1cc(NC(=O)C2CCCN2C(=O)C2CCC(C)CC2)cc(OC)c1OC (stereo unspecified) | – | – | – | – | – | · | · | ·
CCOC(=O)NC(=O)COC(=O)CCCSc1nc2ccccc2s1 | – | – | – | – | – | · | · | ·
Cc1csc2nc(CSc3ccc(Cl)cc3)cn12 | – | – | 153.3 | 149.2 | 5.99 | 198.2 | 135.3 | –
CC1(C)NC(=O)N(CC(O)COc2ccc(-c3ccc(C#N)cc3)cc2)C1=O (stereo unspecified) | – | – | – | – | – | · | · | ·
CC(C)(Cc1nc2ccccc2[nH]1)C(=O)O | – | – | – | – | – | · | · | ·
O=c1nc(Nc2ccc(OCc3ccccc3)cc2)sc2ncccc12 | – | – | – | – | – | · | · | ·
CCS(=O)(=O)c1ccc2c(c1)N(S(=O)(=O)c1ccc(OC)cc1)CC(C(=O)O)O2 (stereo unspecified) | – | – | – | – | – | · | · | ·
Cc1cccc(/C=N\NC(=O)c2ccc(Cl)cc2)c1O | – | – | 154.9 | – | 4.33 | 160.6 | – | –
OCc1cn(-c2ccccc2)nc1-c1cc2ccccc2o1 | – | – | 167.3 | – | 9.68 | 212.8 | 138.6 | –
CN(c1ccc(O)cc1)c1nc(-c2ccccc2)cs1 | – | – | 186.4 | 242.8 | 6.87 | 237.8 | – | 120.1
Cc1occc1C(=O)Nc1cc(C(C)(C)C)on1 | – | – | 152 | 148 | 4.5 | 191 | – | 122
O=S1(=O)CCC(NS(=O)(=O)c2cccc3cccnc23)C1 (stereo unspecified) | – | – | – | – | – | · | · | ·
Cc1cnc(NC(=O)Nc2ccc(Cl)cc2)s1 | – | – | 296.5 | – | 25.6 | 281.6 | 138.0 | 141.5
CCOC(=O)c1ccc(NC(=O)Oc2ccccc2)cc1 | – | – | – | – | – | · | · | ·
CCCCn1cnc2c(sc3nc4c(cc32)CSC(C)(C)C4)c1=O | – | – | 151.5 | 166.4 | – | 208.4 | 134.3 | –
O=C1/C(=C\c2ccc3c(c2)OCO3)CCC/C1=C/c1ccc2c(c1)OCO2 | – | – | – | – | – | · | · | ·
